# Compound activity as filed in PubChem.
# Shown is part of a subset that was picked to be rich in hits.
# ABCB6 inh MLPCN: blocks the human ABCB6 transporter; hit rate 0.19% among 360,000; K562-ABCB6 porphyrin accumulation, flow cytometry, 1 h; stronger effect = lower value; Q9NP58; fluorescence ratio to DMSO, % at 10 µM; AID 602162;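 active = fluorescence ratio to DMSO below 75%, the collection mean minus 3 SD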;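 note: signal is porphyrin accumulated inside mitochondria; lower ratio means ABCB6 inhibition with less porphyrin fluorescence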
# ABCG2 block: inhibitors of human ABCG2 transporter, ABCB1 counter-screen. inhibition, % at 6.6 µM. Q9UNQ0. IgMXP3 cells, JC-1 efflux, flow cytometry. hit rate 0.1% among 190,000. AID 1325;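 active = inhibition above 80%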
#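 Measure – % inhibition of efflux relative to nicardipine and DMSO · Test system – ABCG2 IgMXP3 and barcoded ABCB1 CCRF-Adr cell mix · Control set – nicardipine as high control, DMSO as low control · Compound – one concentration, 6.6 µM final · Signal – flow cytometry of retained JC-1 fluorescence · Timing – 10 min exposure at 25 °C with rotation, no wash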
# Diaphorase act: activates diaphorase or chemically reduces, flagging diaphorase assay artifacts. Diaphorase/resazurin coupled assay, resorufin fluorescence, 16 min; stronger effect = higher value; 1 = vehicle wells, 0 = NADH-free wells. activation factor at 20 µM. hit rate 0.005% among 190,000;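 active = diaphorase activity raised at least twofold by the compound at 20 µM; inactive = activation factor below 2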
#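 Material: purified diaphorase enzyme from Clostridium kluyveri; Also added: 0.114 mM NADH and 0.1 mM resazurin, final amounts; Doses: single compound dose of 20 µM, 1% DMSO final; Times: 16 min enzyme reaction, ambient temperature; Detection: resorufin fluorescence, excitation 544 nm, emission 590 nm; Measure: increased resorufin signal from activators or reducing compounds.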
# ABCB1 inh: blocks JC-1 efflux by human ABCB1 transporter | P08183 | AID 1326 | CCRF-Adr cells, flow cytometry | inhibition, % at 6.6 µM | hit rate 0.067% among 190,000; in the data active = inhibition above about 40%;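 note: higher value means more JC-1 retained so stronger ABCB1 efflux block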
# FLuc stim CS: affects firefly luciferase, flagging false hits in luciferase stimulation screens; ATPlite luciferase biochemical, luminescence, 10 min; 0 = ATP-free wells, 1 = DMSO control; P08659; activation factor at 10 µM; 200,000 tested, under 10 active;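 active = luciferase activation factor, scaled between plate controls, of at least 2 with compound at 10 µM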
# Target sequence (P08659 whole entry, looked up): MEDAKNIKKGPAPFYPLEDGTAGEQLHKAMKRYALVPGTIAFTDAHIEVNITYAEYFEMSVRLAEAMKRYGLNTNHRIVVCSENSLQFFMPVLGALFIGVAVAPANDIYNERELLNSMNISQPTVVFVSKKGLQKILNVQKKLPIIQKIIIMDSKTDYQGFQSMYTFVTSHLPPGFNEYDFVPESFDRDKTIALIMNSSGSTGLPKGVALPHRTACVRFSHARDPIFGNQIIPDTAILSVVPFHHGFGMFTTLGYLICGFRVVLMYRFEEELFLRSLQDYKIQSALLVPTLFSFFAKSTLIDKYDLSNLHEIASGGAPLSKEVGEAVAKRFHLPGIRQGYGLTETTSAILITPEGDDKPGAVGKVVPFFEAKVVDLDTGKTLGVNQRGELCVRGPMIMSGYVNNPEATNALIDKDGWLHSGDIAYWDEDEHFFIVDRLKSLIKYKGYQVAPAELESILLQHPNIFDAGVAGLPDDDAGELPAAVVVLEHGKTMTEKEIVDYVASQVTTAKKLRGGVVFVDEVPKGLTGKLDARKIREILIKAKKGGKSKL
#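 Material: Luciferase/luciferin reagent mix | Doses: Test compounds dosed from 2 mM stocks in 100% DMSO | Timing: 10 min incubation after luciferase reagent addition, room temperature | Measured by: Luminescence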
# FLuc inh counter: inhibits firefly luciferase, flagging false hits in luciferase inhibition screens; ATPLite firefly luciferase biochemical luminescence, 10 min; inhibition, % at 10 µM; hit rate 1.5% among 200,000;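 active = inhibition above about 50% when tested at 10 µM, limit read from the data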
# Numbers stand for hits; i = inactive; nt = not tested or not shown.
SMILES,ABCB6 inh MLPCN,ABCG2 block,Diaphorase act,ABCB1 inh,FLuc stim CS,FLuc inh counter
CN(C)c1ccc(NC(=S)c2ccccn2)cc1,i,i,i,i,i,95
N#Cc1cccc(NC(=O)CCNS(=O)(=O)c2ccc3[nH]c(=O)oc3c2)c1,i,nt,nt,nt,nt,nt
CCOc1ccc(/C=C/C(=O)c2c(O)c3ccccc3oc2=O)cc1,i,i,i,i,i,67.3
O=C(N/N=C/c1cccs1)c1ccc2c(c1)OCO2,i,i,i,i,i,88
CCOC(=O)c1nn(-c2ccc(C)cc2)cc1O,i,i,i,i,i,58.8
Cc1cccnc1C1=NOC(Cc2ccccc2)C(=O)N1CCOc1ccc(F)cc1 (centres undefined),i,nt,nt,nt,nt,nt
CN(C)S(=O)(=O)c1ccc(NC(=O)c2ccccn2)cc1,i,i,i,i,i,i
CCCN1C/C(=C/c2ccc3c(c2)OCO3)C(=O)/C(=C/c2ccc3c(c2)OCO3)C1,i,i,i,i,i,i
NC(=O)c1sc2nc3c(cc2c1N)CCC3,i,i,i,i,i,i
Fc1ccc(-c2nnc(-c3ccc(Cl)cc3Cl)o2)cc1,i,i,i,i,i,89
CC(NC(=O)COC(=O)c1ccc2c(=O)n3c(nc2c1)CCCCC3)c1ccccc1 (centres undefined),i,nt,nt,nt,nt,nt
CCCN(C(=O)c1ccco1)c1nnc(-c2cccc(C)c2)s1,i,i,i,i,i,i
C(=N\Nc1nc2ccccc2[nH]1)/c1ccccc1,i,i,nt,i,i,i
COc1cc(CNCCO)ccc1OCCc1ccccc1,i,nt,nt,nt,nt,nt
O=C(c1ccccc1F)N1CCN(c2ccc([N+](=O)[O-])c(N3CCOCC3)c2)CC1,i,i,i,i,i,90
Cc1nnc(SC(C)C(=O)NC2CCCCC2)[nH]c1=O (centres undefined),i,nt,nt,nt,nt,nt
CN(C)c1ccc(NC(=O)c2sc(SCC(=O)Nc3nccs3)nc2N)cc1,i,i,i,i,i,55
CCOc1ccc2nc(C(C)O)[nH]c2c1 (centres undefined),i,i,i,i,i,i
CC1(C(=O)Nc2cnc3ccccc3c2)CCN1C(=O)CCc1ccccc1 (centres undefined),i,nt,nt,nt,nt,nt
CCOC(=O)c1c(NC(=O)C(=O)N/N=C/c2ccccc2O)sc2c1CCCCC2,i,i,i,i,i,i
O=C(O)c1cc(N/N=C/c2ccc3c(c2)OCCO3)ccc1Cl,i,i,i,i,i,56
COc1cccc(-c2cc(C(=O)Nn3cnnc3)c3ccccc3n2)c1,i,i,i,i,i,82
CCn1c(CC(=O)Nc2ccc(F)cc2)nnc1SCC(=O)Nc1nnc(C)s1,i,nt,nt,nt,nt,nt
COc1ccc(C(=O)O/N=C(/C)c2cccs2)cc1,i,i,i,i,i,96
O=C(OCCn1c(=S)sc2ccccc21)c1ccccc1,i,nt,nt,nt,nt,nt
SMILES,ABCB6 inh MLPCN,ABCG2 block,Diaphorase act,ABCB1 inh,FLuc stim CS,FLuc inh counter
COc1ccc(C(=O)Nn2c(SCC(=O)N3CCC(C)CC3)nc3ccccc3c2=O)cc1,i,i,i,i,i,75
CC1=CN2C(=N)/C(=C/c3ccco3)C(=O)N=C2S1,i,i,i,i,i,92
CC(=NOC(=O)C1CCCCC1)c1nccs1,i,nt,nt,nt,nt,nt
COc1ccccc1N1CCN(C(=O)CSc2ncccc2-c2nc3ccccc3[nH]2)CC1,i,i,i,i,i,i
COc1ccc2nc(-c3ccccc3)[nH]c2c1,i,i,i,i,i,74
Cn1ccc(C(=O)Nc2ccc3c(c2)OCCO3)n1,i,nt,nt,nt,nt,nt
COC(=O)C(C)Oc1ccc(Cl)c(CN2OCC(C)(C)C2=O)c1 (centres undefined),i,nt,nt,nt,nt,nt
CN1OC[C@@H]2CN(Cc3ccccc3)[C@H](c3cccc(-c4ccc(C#N)cc4)c3)C[C@@H]21,i,nt,nt,nt,nt,nt
CCOC(=O)c1c(NC(=O)C(=O)N/N=C/c2ccccc2OC)sc2c1CCCCC2,i,i,i,i,i,58.8
C#CC(=O)N(c1ccc(OC)c(OC)c1)C(C(=O)NC1CCCC1)c1cccs1 (centres undefined),55,i,i,i,i,i
Cc1nnc(NC(=O)c2sc3ccccc3c2Cl)s1,i,i,i,i,i,97
Cc1c(C(=O)NC2=NCCS2)oc2ccccc12,i,i,i,i,i,51
O=C(NC1(Cc2ccccc2)CCN(CCc2cccs2)C1=O)c1ccccc1 (centres undefined),i,nt,nt,nt,nt,nt
CS(=O)(=O)NCCOc1ccc(S(=O)(=O)NCCOc2ccccc2)cc1,i,i,i,i,i,i
CC(C=NNc1ccc([N+](=O)[O-])cn1)=Cc1ccccc1,i,nt,nt,nt,nt,nt
CCOC(=O)C(C)NC(=O)c1cn(-c2ccc(OC)cc2)c(=O)c2ccccc12 (centres undefined),i,nt,nt,nt,nt,nt
O=C(Nc1ccc2c(c1)OCCO2)NC1CCCCC1,i,i,i,i,i,71
COC(=O)c1sc2nc3c(cc2c1N)CCCC3,i,i,i,i,i,60
COCCCn1c(SCC(=O)NC2CCCCC2)nc2ccccc2c1=O,i,nt,nt,nt,nt,nt
COc1ccc(NC(=O)CN(C)C(=O)C2=NN(c3ccccc3)C(=O)CC2)cc1,i,nt,nt,nt,nt,nt
COc1ccc(-c2cc(=Nc3ccc(C(=O)O)cc3)c3cc(C)ccc3o2)cc1,i,i,i,i,i,58.4
CN(C)c1ccc(/C=C/C(=O)c2c(O)c3ccccc3oc2=O)cc1,i,nt,nt,nt,nt,nt
CCN=C1NN=C(c2ccc(C)cc2)CS1,i,i,i,i,i,64
Cc1cc2nc(-c3cccnc3SCC(=O)NC(C)C)[nH]c2cc1C,i,i,i,i,i,70.1
Cc1ccccc1C(=O)N1CCN(c2ccc([N+](=O)[O-])c(N3CCOCC3)c2)CC1,i,i,i,i,i,i
SMILES,ABCB6 inh MLPCN,ABCG2 block,Diaphorase act,ABCB1 inh,FLuc stim CS,FLuc inh counter
O=C1C(C=NCc2ccco2)=C(O)c2ccccc21,i,i,i,i,i,i
O=C(N/N=C/c1ccc(Cl)cc1)c1ccc2c(c1)OCO2,i,nt,nt,nt,nt,nt
O=C(Nc1nc(-c2ccncc2)cs1)c1ccco1,i,i,i,i,i,i
COc1ccc(-c2cnnc(N/N=C/c3ccc(O)cc3)n2)cc1,i,i,i,i,i,73
CN(C)c1ccc(NC(=O)c2cnsn2)cc1,i,i,i,i,i,72
COc1ccccc1CN(CC(=O)NCc1ccc(F)cc1)C(=O)c1csnn1,i,nt,nt,nt,nt,nt
CCN(C(=O)c1ccco1)c1nnc(-c2ccc(OC)cc2)s1,i,i,i,i,i,85
CCOc1ccc(OCc2cccc(C(=O)N3CCOCC3)c2)cc1,i,i,i,i,i,72
Cc1cc(C(=O)CSc2n[nH]c(N)n2)c(C)n1-c1ccccc1,i,i,i,i,i,59
